From ChEMBL document CHEMBL3244267, “Antineoplastic properties of arylsulfonylhdrazones of 3-formylpyridazine 2-oxide and 4-formylpyrimidine 3-oxide” (J Med Chem, 1978) come the findings set out here.

Data set [1] relates to Sarcoma-180. Put plainly: Antitumor activity against mouse Sarcoma 180 cells allografted in CD-1 mouse assessed as increase in average survival time at 80 mg/kg, ip qd for 6 consecutive days starting 24 hrs post implantation measured relative to control.
Data set [2] relates to Sarcoma-180. Put plainly: Antitumor activity against mouse Sarcoma 180 cells allografted in CD-1 mouse assessed as mouse survival at 40 mg/kg, ip qd for 6 consecutive days starting 24 hrs post implantation measured after 50 days relative to control. Type of data set: functional. Conditions: Sarcoma-180, ip, route intraperitoneal. Summed up:
(§1)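 Female CD-1 mice carrying Sarcoma 180 ascites cells from 7-day donor tumors. Given intraperitoneal doses daily for six consecutive days beginning 24 h after implantation; groups of 10 mice, 5 for some. Read-out is the percentage of mice in each group alive more than 50 days.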

Data set [3] relates to Mus musculus. Put plainly: Toxicity in mouse Sarcoma 180 cells allografted CD-1 mouse assessed as change in body weight at 60 mg/kg, ip qd for 6 consecutive days starting 24 hrs post implantation (reference value: +13.5 %). Type of data set: organism-based. Set-up: dose 60 mg/kg, route intraperitoneal. Conditions: in vivo.
Data set [4] has as its system Sarcoma-180. Put plainly: Antitumor activity against mouse Sarcoma 180 cells allografted in CD-1 mouse assessed as increase in average survival time at 80 mg/kg, ip qd for 6 consecutive days starting 24 hrs post implantation measured relative to control. Conditions: route intraperitoneal. Type of data set: functional. A digest of the protocol:
(§2)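 Sarcoma 180 ascites cells propagated in female CD-1 mice; implanted from donors carrying 7-day tumors. Dosed intraperitoneally once daily for six days starting 24 h post-implant; 10 mice per group, 5 for some groups. %T/C = average survival time (treated/control) × 100; mice surviving more than 50 days counted as 50 days. Body-weight change over the therapy period also recorded.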

Data set [5] has as its system Sarcoma-180. Put plainly: Antitumor activity against mouse Sarcoma 180 cells allografted in CD-1 mouse assessed as increase in average survival time at 40 mg/kg, ip qd for 6 consecutive days starting 24 hrs post implantation measured relative to control. Type of data set: functional. Conditions: route intraperitoneal. Summed up:
as §2

In data set [6] the test system is L1210. Put plainly: Antitumor activity against mouse L1210 cells allografted in […] mouse assessed as increase in average survival time at 60 to 100 mg/kg, ip qd for 6 consecutive days starting 24 hrs post implantation relative to control.
Data set [7] relates to Mus musculus. Description: Toxicity in mouse Sarcoma 180 cells allografted CD-1 mouse assessed as change in body weight at 80 mg/kg, ip qd for 6 consecutive days starting 24 hrs post implantation (reference value: +13.5 %). Type of data set: organism-based. Set-up: dose 80 mg/kg, route intraperitoneal. Conditions: in vivo.
The test system of data set [8] is Sarcoma-180. Put plainly: Antitumor activity against mouse Sarcoma 180 cells allografted in CD-1 mouse assessed as mouse survival at 80 mg/kg, ip qd for 6 consecutive days starting 24 hrs post implantation measured after 50 days relative to control. Type of data set: functional. Particulars: Sarcoma-180, ip, route intraperitoneal. A digest of the protocol: as §1

The test system of data set [9] is Sarcoma-180. Put plainly: Antitumor activity against mouse Sarcoma 180 cells allografted in CD-1 mouse assessed as increase in average survival time at 60 mg/kg, ip qd for 6 consecutive days starting 24 hrs post implantation measured relative to control. Type of data set: functional. Conditions: route intraperitoneal. A digest of the protocol:
as §2

For data set [10], the system named is Sarcoma-180. Description: Antitumor activity against mouse Sarcoma 180 cells allografted in CD-1 mouse assessed as mouse survival at 60 mg/kg, ip qd for 6 consecutive days starting 24 hrs post implantation measured after 50 days relative to control. Conditions: Sarcoma-180, ip, route intraperitoneal. Type of data set: functional. A digest of the protocol: as §1

In data set [11] the test system is Mus musculus. Put plainly: Toxicity in mouse Sarcoma 180 cells allografted CD-1 mouse assessed as change in body weight at 40 mg/kg, ip qd for 6 consecutive days starting 24 hrs post implantation (reference value: +13.5 %). Type of data set: organism-based. Set-up: dose 40 mg/kg, route intraperitoneal. Conditions: in vivo.
Data set [12] has as its system L1210. Description: Antitumor activity against mouse L1210 cells allografted in CDF-1 mouse assessed as increase in average survival time at 60 to 100 mg/kg, ip qd for 6 consecutive days starting 24 hrs post implantation relative to control. Particulars: dose mg/kg 60-100; route intraperitoneal.

Calls of active or inactive are those of the source. The rule behind the calls is not given here.

The T/C is the result in the treated group divided by that in the control group, in per cent. For `COc1ccc(S(=O)(=O)N/N=C/c2ccnc[n+]2[O-])cc1`, the outcome in the data set on Sarcoma-180 [1] and in the data set with L1210 [6] was inactive. For the same compound, the survival at 40 mg/kg in the data set on Sarcoma-180 [2] turned out to be 0%. For the same compound, the Activity in the data set with Mus musculus [3] came to 10.8%; in the data set with Mus musculus [7], 13.9%; with Mus musculus [11], 20.3%. The T/C with Sarcoma-180 [4] worked out at 94%; with Sarcoma-180 [5], 96%; in the data set with Sarcoma-180 [9] it was 100%. Further, the survival at 80 mg/kg with Sarcoma-180 [8] was found to be 0%. Further, the survival at 60 mg/kg with Sarcoma-180 [10] is 0%.

With `COc1ccc(S(=O)(=O)N/N=C/c2cccn[n+]2[O-])cc1`, the survival at 40 mg/kg in the data set with Sarcoma-180 [2] turned out to be 10%. Also, the Activity was -3.2% in the data set with Mus musculus [3], -4.3% with Mus musculus [7] and -1.6% with Mus musculus [11]. Further, the T/C in the data set on Sarcoma-180 [4] came out at 193%; in the data set with Sarcoma-180 [5], 231%; in the data set on Sarcoma-180 [9], 218%. Besides, the outcome in the data set with L1210 [6] was inactive. Also, in the data set with Sarcoma-180 [8], the survival at 80 mg/kg was 0%. The survival at 60 mg/kg in the data set with Sarcoma-180 [10] was 20%.

For `O=S(=O)(N/N=C/c1ccnc[n+]1[O-])c1ccccc1`, the result in the data set on Sarcoma-180 [1] and in the data set with L1210 [6] was inactive. For the same compound, in the data set on Sarcoma-180 [2], the survival at 40 mg/kg worked out at 0%. Further, the Activity in the data set with Mus musculus [3] was determined as 11.2%; in the data set on Mus musculus [7], 9.6%; with Mus musculus [11], 16.3%. The T/C in the data set on Sarcoma-180 [4] is recorded as 112%; in the data set with Sarcoma-180 [5], 89%; in the data set on Sarcoma-180 [9], 97%. The survival at 80 mg/kg in the data set on Sarcoma-180 [8] was determined as 0%. In addition, the survival at 60 mg/kg in the data set with Sarcoma-180 [10] came out at 0%.

Turning to `Cc1ccc(S(=O)(=O)N/N=C/c2ccnc[n+]2[O-])cc1`, the outcome in the data set on Sarcoma-180 [1] and with L1210 [6] was inactive. Besides, the survival at 40 mg/kg in the data set with Sarcoma-180 [2] worked out at 0%. For the same compound, the Activity with Mus musculus [3] is given as 16.5%; in the data set on Mus musculus [7] it was 15.2%; with Mus musculus [11] it was 19.6%. The T/C in the data set on Sarcoma-180 [4] worked out at 103%; in the data set with Sarcoma-180 [5], 115%; in the data set with Sarcoma-180 [9], 100%. Besides, in the data set on Sarcoma-180 [8], the survival at 80 mg/kg was determined as 0%. Also, in the data set with Sarcoma-180 [10], the survival at 60 mg/kg stood at 0%.

In the case of `O=S(=O)(N/N=C/c1cccc[n+]1[O-])c1ccccc1`, in the data set on Sarcoma-180 [2], the survival at 40 mg/kg is 20%. The T/C with Sarcoma-180 [5] is given as 235%; in the data set with L1210 [12], 126%. For the same compound, in the data set with Mus musculus [11], the Activity is listed as -2.6%.

With `Cc1ccc(S(=O)(=O)N/N=C/c2cccc[n+]2[O-])cc1`, the T/C in the data set with L1210 [12] was 170%.

`O=S(=O)(N/N=C/c1cccn[n+]1[O-])c1ccccc1`: the survival at 40 mg/kg in the data set with Sarcoma-180 [2] was 10%. In addition, the Activity in the data set on Mus musculus [3] is recorded as -3.8%; in the data set with Mus musculus [7], -3.5%; in the data set on Mus musculus [11], -2.9%. Further, the T/C in the data set on Sarcoma-180 [4] is 274%; in the data set with Sarcoma-180 [5], 194%; in the data set on Sarcoma-180 [9], 230%. For the same compound, the outcome in the data set on L1210 [6] was inactive. Further, the survival at 80 mg/kg with Sarcoma-180 [8] amounted to 40%. In the data set with Sarcoma-180 [10], the survival at 60 mg/kg is 10%.

Regarding `Cc1ccc(S(=O)(=O)N/N=C/c2cccn[n+]2[O-])cc1`, the survival at 40 mg/kg in the data set on Sarcoma-180 [2] stood at 10%. The figures for the Activity in the data set on Mus musculus [3], in the data set with Mus musculus [7] and with Mus musculus [11] were -3.2%, -4.9% and -0.2%, respectively. Moreover, the results for the T/C with Sarcoma-180 [4], with Sarcoma-180 [5] and in the data set on Sarcoma-180 [9] were 315%, 164% and 254%, respectively. Also, the outcome in the data set on L1210 [6] was inactive. For the same compound, the survival at 80 mg/kg in the data set on Sarcoma-180 [8] stood at 60%. Also, the survival at 60 mg/kg in the data set with Sarcoma-180 [10] was determined as 20%.

Take `COc1ccc(S(=O)(=O)N/N=C/c2cccc[n+]2[O-])cc1`: the T/C with L1210 [12] was determined as 234%.
